In ChEMBL document CHEMBL4402584, “Lead Optimization of Phthalazinone Phosphodiesterase Inhibitors as Novel Antitrypanosomal Compounds” (J Med Chem, 2020):

Key:
[1] = Cytotoxicity against human MRC5 SV2 cells assessed as reduction in cell viability incubated for 72 hrs by resazurin dye based fluorimetric assay; conditions: MRC-5 SV2, 72 h
In short: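 MRC-5 SV2 fibroblasts grown in Earl's MEM with 5% FBSi, L-glutamine and bicarbonate; 1×10^4 cells/well treated 72 h at 37 °C, 5% CO2; resazurin viability read fluorimetrically (ex 550, em 590 nm). Five 4-fold dilutions from a 64 µM top concentration; IC50 derived from % viability reduction vs untreated wells; tamoxifen as reference.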

[2] = target: T1, Class 1 phosphodiesterase PDEB1 (Trypanosoma brucei, UniProt Q8WQX9); test: Inhibition of Trypanosoma brucei PDEB1 (565 to 918 residues) expressed in Escherichia coli BL21 (DE3) using cAMP as substrate by PDELight HTS cAMP phosphodiesterase Kit based
T1 sequence (Q8WQX9 whole entry): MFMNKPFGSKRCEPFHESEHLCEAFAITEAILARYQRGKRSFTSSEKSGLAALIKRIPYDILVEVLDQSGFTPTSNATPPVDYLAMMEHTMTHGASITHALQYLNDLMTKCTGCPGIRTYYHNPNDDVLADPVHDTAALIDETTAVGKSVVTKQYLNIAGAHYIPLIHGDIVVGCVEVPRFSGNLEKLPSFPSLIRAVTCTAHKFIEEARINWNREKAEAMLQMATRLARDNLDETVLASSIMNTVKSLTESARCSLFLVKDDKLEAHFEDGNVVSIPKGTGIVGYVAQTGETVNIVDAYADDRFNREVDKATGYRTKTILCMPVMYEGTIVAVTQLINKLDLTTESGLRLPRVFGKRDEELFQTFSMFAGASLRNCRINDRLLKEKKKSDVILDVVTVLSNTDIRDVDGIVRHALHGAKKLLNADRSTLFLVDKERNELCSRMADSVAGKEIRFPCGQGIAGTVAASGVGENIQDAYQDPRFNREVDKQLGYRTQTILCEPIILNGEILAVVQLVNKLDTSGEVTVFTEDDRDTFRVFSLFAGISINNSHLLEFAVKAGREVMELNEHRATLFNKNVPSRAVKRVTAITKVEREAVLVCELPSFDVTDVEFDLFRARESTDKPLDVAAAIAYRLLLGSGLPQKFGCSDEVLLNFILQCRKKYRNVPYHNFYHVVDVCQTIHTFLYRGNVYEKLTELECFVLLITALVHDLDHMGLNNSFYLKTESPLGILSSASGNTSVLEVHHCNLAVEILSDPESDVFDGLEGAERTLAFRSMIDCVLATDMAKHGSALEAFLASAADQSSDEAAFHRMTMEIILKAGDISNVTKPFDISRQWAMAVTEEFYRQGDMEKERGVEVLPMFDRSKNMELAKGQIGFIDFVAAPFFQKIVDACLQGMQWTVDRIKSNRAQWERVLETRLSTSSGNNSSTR
In short: (§1)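 Recombinant catalytic domains, His-tag purified, then ion exchange and size exclusion, were tested with the PDELight HTS cAMP kit in stimulation buffer (50 mM Hepes, 100 mM NaCl, 10 mM MgCl2, 0.5 mM EDTA, 0.05 mg/ml BSA, pH 7.5). Dose-response curves gave Ki, expressed as pKi = −log10(Ki ÷ 1000000).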

Trypanosoma brucei = test: Antitrypanosomal activity against Trypanosoma brucei Squib 427 assessed as reduction in parasite growth incubated for 72 hrs by resazurin dye based fluorimetric analysis; format: functional, organism-based; conditions: Squib 427, 72 h
[3] = target: 3',5'-cyclic-AMP phosphodiesterase 4D (Homo sapiens, UniProt Q08499); test: Inhibition of human PDE4D2 expressed in Escherichia coli BL21 (DE3) using cAMP as substrate by PDELight HTS cAMP phosphodiesterase Kit based; in short: as §1
3',5'-cyclic-AMP phosphodiesterase 4D, sequence (Q08499 whole entry): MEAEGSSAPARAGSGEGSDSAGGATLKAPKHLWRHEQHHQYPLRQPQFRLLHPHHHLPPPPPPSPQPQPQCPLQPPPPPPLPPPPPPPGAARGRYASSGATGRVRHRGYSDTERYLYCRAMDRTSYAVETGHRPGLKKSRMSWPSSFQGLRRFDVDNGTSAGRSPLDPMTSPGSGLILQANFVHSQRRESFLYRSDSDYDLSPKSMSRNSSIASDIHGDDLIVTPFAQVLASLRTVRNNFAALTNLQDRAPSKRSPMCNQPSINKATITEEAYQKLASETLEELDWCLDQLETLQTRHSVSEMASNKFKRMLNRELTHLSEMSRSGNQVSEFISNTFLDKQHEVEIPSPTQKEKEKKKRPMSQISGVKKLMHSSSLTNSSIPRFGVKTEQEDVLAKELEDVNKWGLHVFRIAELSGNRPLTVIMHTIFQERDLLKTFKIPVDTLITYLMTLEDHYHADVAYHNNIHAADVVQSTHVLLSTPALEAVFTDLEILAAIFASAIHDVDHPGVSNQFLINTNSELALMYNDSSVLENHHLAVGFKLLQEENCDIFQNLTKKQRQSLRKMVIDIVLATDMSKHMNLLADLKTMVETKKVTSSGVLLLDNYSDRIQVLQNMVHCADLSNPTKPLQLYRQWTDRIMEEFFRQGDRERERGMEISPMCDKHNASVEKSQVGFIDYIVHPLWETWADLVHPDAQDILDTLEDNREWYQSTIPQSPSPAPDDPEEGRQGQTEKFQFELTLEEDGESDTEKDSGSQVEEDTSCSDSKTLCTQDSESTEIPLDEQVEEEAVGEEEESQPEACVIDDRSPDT

SMILES	Ki [2] [µM]	IC50 (Trypanosoma brucei) [µM]	Ki [3] [µM]	IC50 [1] [µM]
COc1ccc(-c2ccc(=O)n(C3CCN(c4nc(N)nc5sccc45)CC3)n2)cc1OC	> 3.72	7.76	–	11.2
COc1ccc(C2=NN(C3CCN(C(=O)CN4C(=O)CC5(CCCCC5)CC4=O)CC3)C(=O)[C@@H]3CCCC[C@H]23)cc1OC	> 9.77	–	–	8.51
COc1ccc(-c2nn(C3CCN(c4nc(N)nc5sccc45)CC3)c(=O)n3ccnc23)cc1OC	> 18.2	64.6	–	64.6
COc1ccc(C2=NN(C3CCN(C(=O)CN4C(=O)CC(C)C4=O)CC3)C(=O)[C@@H]3CC=CC[C@H]23)cc1OC (stereo not given in full)	0.0759	1.82	0.00017	64.6
COc1ccc(C2=NN(C3CN(C(=O)CN4C(=O)CC5(CCCC5)CC4=O)C3)C(=O)[C@@H]3CC=CC[C@H]23)cc1OC	0.17	2.51	0.000676	64.6
COc1ccc(-c2n[nH]c(=O)n3ccnc23)cc1OC	> 31.6	64.6	–	64.6
COc1ccc(C2=NN(C3CCN(c4nc(N)nc5sccc45)CC3)C(=O)[C@@H]3CCCC[C@H]23)cc1OC	0.0933	0.955	0.000661	28.8
COc1ccc(C2=NN(C3CCN(C(=O)CN4C(=O)CC(Cc5ccccc5)C4=O)CC3)C(=O)[C@@H]3CC=CC[C@H]23)cc1OC (stereo not given in full)	0.0977	64.6	0.000316	64.6
COc1ccc(-c2nn(C3CCNCC3)c(=O)n3ccnc23)cc1OC	> 31.6	32.4	–	64.6
CC1(C)CC(=O)N(CC(=O)N2CCC(N3N=C(c4ccc(OC(F)F)c(OC(F)F)c4)[C@H]4CC=CC[C@H]4C3=O)CC2)C(=O)C1	0.407	1	0.000302	64.6
O=C(CN1C(=O)CC2(CCCCC2)CC1=O)N1CCC(N2N=C(c3ccc(OC(F)F)c(OC(F)F)c3)[C@H]3CC=CC[C@H]3C2=O)CC1	0.776	7.59	0.00162	64.6
CC1(C)CC(=O)N(CC(=O)N2CCC(N3N=C(c4ccc(F)c(F)c4)[C@H]4CCCC[C@H]4C3=O)CC2)C(=O)C1	> 22.4	45.7	–	42.7
COc1ccc(C2=NN(C3CN(C(=O)CN4C(=O)CC(C)(C)CC4=O)C3)C(=O)[C@@H]3CC=CC[C@H]23)cc1OC	0.102	1.82	0.000389	64.6
CC1(C)CC(=O)N(CC(=O)N2CCC(N3N=C(c4ccc(F)cc4)[C@H]4CC=CC[C@H]4C3=O)CC2)C(=O)C1 (relative stereo)	0.0776	64.6	0.00012	29.5
O=C(CN1C(=O)CC2(CCCC2)CC1=O)N1CCC(N2N=C(c3ccc(F)cc3)[C@H]3CC=CC[C@H]3C2=O)CC1 (relative stereo)	> 16.6	32.4	–	40.7
CC1(C)CC(=O)N(CC(=O)N2CCC(N3N=C(c4ccc(F)c(F)c4)[C@H]4CC=CC[C@H]4C3=O)CC2)C(=O)C1 (relative stereo)	> 9.77	47.9	–	30.9
O=C(CN1C(=O)CC2(CCCCC2)CC1=O)N1CCC(N2N=C(c3ccc(F)cc3)[C@H]3CC=CC[C@H]3C2=O)CC1 (relative stereo)	> 9.55	10.2	–	64.6

The next lines start with results.

Ki [2] [µM]	IC50 (Trypanosoma brucei) [µM]	Ki [3] [µM]	SMILES	IC50 [1] [µM]
0.11	1.86	0.000316	COc1ccc(C2=NN(C3CCN(c4nccc(N)n4)CC3)C(=O)[C@@H]3CC=CC[C@H]23)cc1OC	17.4
0.891	5.13	0.0631	O=C1[C@@H]2CC=CC[C@@H]2C(c2ccc(O)c(O)c2)=NN1C1CCN(c2ncnc3ccsc23)CC1	25.1
0.105	1.7	0.000871	COc1ccc(C2=NN(C3CCN(c4nc(N)nc5[nH]cnc45)CC3)C(=O)[C@@H]3CC=CC[C@H]23)cc1OC	17.8
0.288	15.1	0.000562	COc1ccc(C2=NN(C3CN(c4ncnc5ccsc45)C3)C(=O)[C@@H]3CC=CC[C@H]23)cc1OC	64.6
0.0427	0.468	0.000355	COc1ccc(C2=NN(C3CCN(c4nc(N)nc5sccc45)CC3)C(=O)[C@@H]3CC=CC[C@H]23)cc1OC	64.6
0.275	7.76	0.00117	COc1ccc(C2=NN(C3CN(c4nc(N)nc5sccc45)C3)C(=O)[C@@H]3CC=CC[C@H]23)cc1OC	64.6
0.832	2	0.0302	COc1ccc(C2=NN(C3CCN(c4nc(N)nc5sccc45)CC3)C(=O)[C@@H]3CC=CC[C@H]23)cc1Cl	64.6
0.692	2.29	0.00257	COc1ccc(C2=NN(C3CCN(c4ncc5sccc5n4)CC3)C(=O)[C@@H]3CC=CC[C@H]23)cc1OC	64.6
0.646	1.7	0.000589	COc1ccc(C2=NN(C3CCN(c4ncc5ccccc5n4)CC3)C(=O)[C@@H]3CC=CC[C@H]23)cc1OC	64.6
0.257	3.63	0.000513	COc1ccc(C2=NN(C3CCN(c4ccnc(N)n4)CC3)C(=O)[C@@H]3CC=CC[C@H]23)cc1OC	3.89
0.0245	0.813	0.000155	COc1ccc(C2=NN(C3CCN(c4nc(N)nc5ccccc45)CC3)C(=O)[C@@H]3CC=CC[C@H]23)cc1OC	7.76
> 1.66	3.39	–	O=C1[C@@H]2CC=CC[C@@H]2C(c2ccc(OC(F)F)c(O)c2)=NN1C1CCN(c2ncnc3ccsc23)CC1	64.6
> 2.04	32.4	–	COc1ccc(C2=NN(C3CCN(c4ncnc5ccsc45)CC3)C(=O)C2(C)C)cc1OC	25.1
0.646	0.871	0.00245	COc1ccc(C2=NN(C3CCN(c4nc(N)c5ccccc5n4)CC3)C(=O)[C@@H]3CC=CC[C@H]23)cc1OC	7.41
0.646	0.263	0.000224	COc1ccc(C2=NN(C3CCN(c4ncnc5ccccc45)CC3)C(=O)[C@@H]3CC=CC[C@H]23)cc1OC	3.02
0.0661	0.372	0.000234	COc1ccc(C2=NN(C3CCN(c4ncnc5ccsc45)CC3)C(=O)[C@@H]3CC=CC[C@H]23)cc1OC	7.24
